{
  "source": "paper PMC11564564",
  "about": "(Scientific Reports, 2024)",
  "key": {"[1]": {"tested_on": "ESBL-producing P. aeruginosa", "assay": "MIC by serial dilution, ESBL P. aeruginosa", "type": "cell-based", "conditions": "Pseudomonas aeruginosa, read-out: Minimum inhibitory concentration (MIC), P. aeruginosa", "summary_of_the_method": "(§1)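 Bacterial isolates were confirmed ESBL-positive by double disc synergy test. For that test, a 0.5 McFarland suspension was swabbed onto Mueller Hinton agar, and ceftazidime and cefotaxime (30 μg) discs were placed 20 mm from an amoxicillin/clavulanate (30 μg) disc. Plates were incubated at 37 °C for 18-20 h, and an enhanced zone indicated ESBL. Test compounds were dissolved in appropriate solvents, and MIC was determined by serial dilution, three replicates per concentration.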"}, "[2]": {"tested_on": "ESBL-producing K. pneumoniae", "assay": "MIC by serial dilution, ESBL K. pneumoniae", "type": "cell-based", "conditions": "Klebsiella pneumoniae, read-out: Minimum inhibitory concentration (MIC), K. pneumoniae", "summary_of_the_method": "as §1"}, "[3]": {"tested_on": "human red blood cells", "assay": "Hemolytic", "type": "cell-based", "conditions": "Erythrocyte, 1 h, read-out: IC50, Human RBC's", "summary_of_the_method": "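Blood from a healthy donor was collected in EDTA. RBCs were pelleted at 14,000 rpm for 5 min, and 200 µL of pellet was resuspended in 9.8 mL PBS, pH 7.2. 100 µL suspension plus 100 µL test solution (200–1 µg/mL) were incubated 1 h at 35 °C, then spun at 10,000 rpm for 10 min. Supernatant haemoglobin was read at 540 nm. Triton X-100 and PBS defined 100% and 0% hemolysis.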"}, "[4]": {"assay": "Solubility in DMSO", "type": "physicochemical"}, "[5]": {"tested_on": "ESBL-producing strains (E. coli, K. pneumoniae, and P. aeruginosa)", "assay": "MIC, summary across ESBL-producing strains", "type": "cell-based", "summary_of_the_method": "(§2)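 MIC was set by serial dilution of test compound, with three replicates per concentration. Strains were clinical E. coli, K. pneumoniae and P. aeruginosa isolates, identified biochemically and confirmed as ESBL producers by double disc synergy test (ceftazidime and cefotaxime discs 20 mm from amoxicillin/clavulanate on Mueller Hinton agar, 37 °C, 18–20 h).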"}, "[6]": {"tested_on": "ESBL-producing E. coli", "assay": "MIC by serial dilution, ESBL E. coli", "type": "cell-based", "conditions": "Escherichia coli, read-out: Minimum inhibitory concentration (MIC), E. coli", "summary_of_the_method": "as §2"}, "[7]": {"assay": "Brine shrimp lethality", "conditions": "Artemia salina (brine shrimp), in vivo", "summary_of_the_method": "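Artemia salina eggs were hatched for 24 h in aerated, lit salt water (27 g table salt per 3 L). Ten nauplii went into each tube with test compound at 1–200 µg/mL in 300 µL total. After 24 h, survivors were counted under a magnifier and percent mortality calculated. IC50 came from Finney analysis.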"}, "[8]": {"tested_on": "tuberculosis", "conditions": "cited from earlier work"}},
  "data": [
    {"smiles": "COc1cc(C=Nc2ccc([N+](=O)[O-])cc2)ccc1O", "note": "[SB-1, 2-Methoxy-4-((4-nitrophenylimino)methyl)phenol]", "values": [
      {"measurement": "MIC", "setting": "[1]", "result": 125, "unit": "µg/mL"},
      {"measurement": "MIC", "setting": "[2]", "result": 125, "unit": "µg/mL"},
      {"measurement": "IC50", "setting": "[3]", "result": "> 200", "unit": "µg/mL"},
      {"measurement": "Solubility in DMSO", "setting": "[4]", "result": "Soluble in DMSO"},
      {"measurement": "MIC", "setting": "[5]", "result": 125, "unit": "µg/mL"},
      {"measurement": "MIC", "setting": "[6]", "result": 125, "unit": "µg/mL"},
      {"measurement": "IC50 at 24 h", "setting": "[7]", "result": 50.5, "unit": "µg/mL"}
    ]},
    {"smiles": "COc1cc(C=Nc2cccc(O)c2)ccc1O", "note": "[SB-4, 4-((3-Hydroxyphenylimino)methyl)-2-methoxyphenol]", "values": [
      {"measurement": "MIC", "setting": "[1]", "result": 125, "unit": "µg/mL"},
      {"measurement": "MIC", "setting": "[2]", "result": 125, "unit": "µg/mL"},
      {"measurement": "Solubility in DMSO", "setting": "[4]", "result": "Soluble in DMSO"},
      {"measurement": "MIC", "setting": "[5]", "result": 125, "unit": "µg/mL"},
      {"measurement": "MIC", "setting": "[6]", "result": 125, "unit": "µg/mL"}
    ]},
    {"smiles": "COc1cc(C=Nc2ccc(C)cc2Cl)ccc1O", "note": "[SB-3, 4-((2-Chloro-4-methylphenylimino)methyl)-2-methoxyphenol]", "values": [
      {"measurement": "MIC", "setting": "[1]", "result": 125, "unit": "µg/mL"},
      {"measurement": "MIC", "setting": "[2]", "result": 125, "unit": "µg/mL"},
      {"measurement": "IC50", "setting": "[3]", "result": "> 200", "unit": "µg/mL"},
      {"measurement": "Solubility in DMSO", "setting": "[4]", "result": "Soluble in DMSO"},
      {"measurement": "MIC", "setting": "[5]", "result": 125, "unit": "µg/mL"},
      {"measurement": "MIC", "setting": "[6]", "result": 125, "unit": "µg/mL"}
    ]},
    {"smiles": "COc1cc(C=Nc2ccccc2Br)ccc1O", "note": "[SB-2, 4-((2-Bromophenylimino)methyl)-2-methoxyphenol]", "values": [
      {"measurement": "MIC", "setting": "[1]", "result": 250, "unit": "µg/mL"},
      {"measurement": "MIC", "setting": "[2]", "result": 250, "unit": "µg/mL"},
      {"measurement": "Solubility in DMSO", "setting": "[4]", "result": "Soluble in DMSO"},
      {"measurement": "MIC", "setting": "[5]", "result": 250, "unit": "µg/mL"},
      {"measurement": "MIC", "setting": "[6]", "result": 250, "unit": "µg/mL"}
    ]},
    {"smiles": "[H]/N=C(/N)N[C@H]1[C@H](O)[C@@H](O)[C@H](O[C@@H]2O[C@@H](C)[C@](O)(C=O)[C@H]2O[C@@H]2O[C@@H](CO)[C@H](O)[C@@H](O)[C@@H]2NC)[C@@H](N/C(N)=N\\[H])[C@@H]1O", "note": "[streptomycin]", "values": [
      {"measurement": "MIC, antituberculosis activity", "setting": "[8]", "result": 0.0107, "unit": "µmol/mL"}
    ]},
    {"smiles": "COc1cc(C=Nc2ccc(Cl)cc2Cl)ccc1O", "note": "[SB-5, 4-((2,4-Dichlorophenylimino)methyl)-2-methoxyphenol]", "values": [
      {"measurement": "MIC", "setting": "[1]", "result": 125, "unit": "µg/mL"},
      {"measurement": "MIC", "setting": "[2]", "result": 125, "unit": "µg/mL"},
      {"measurement": "IC50", "setting": "[3]", "result": "> 200", "unit": "µg/mL"},
      {"measurement": "Solubility in DMSO", "setting": "[4]", "result": "Soluble in DMSO"},
      {"measurement": "MIC", "setting": "[5]", "result": 125, "unit": "µg/mL"},
      {"measurement": "MIC", "setting": "[6]", "result": 125, "unit": "µg/mL"},
      {"measurement": "IC50 at 24 h", "setting": "[7]", "result": 45.7, "unit": "µg/mL"}
    ]}
  ]
}
